Results taken from paper PMC10404122 (Drug Design, Development and Therapy, 2023).

Assays:
[1] = Population pharmacokinetic model; assay type: in vivo, human; details: ICU patients, iv, 304 samples from 108 patients, two-compartment model
Procedure, shortened: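 NONMEM fit with FOCE with interaction. One- vs two-compartment chosen by goodness-of-fit plots. Covariates tested: sex, age, weight, ALB, Scr, Cockcroft-Gault Ccr, CKD-EPI eGFR, CRRT, APACHE II. Forward inclusion at P < 0.05 (ΔOFV −3.84), backward elimination at P < 0.001 (ΔOFV −10.828). Robustness checked with 1000 bootstrap resamples (median, 2.5–97.5 percentiles). VPC, NPDE and external-set MPE/RMSE also run.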

[2] = Stability of plasma samples; assay type: in vitro ADME; details: human plasma (EDTA), −20 °C, HPLC-MS/MS of A2-2
[3] = cited from earlier work
[4] = cited from earlier work; remark: listed apart in the source
[5] = plasma concentration; cited from earlier work

teicoplanin
Q, inter-compartmental clearance, final model estimate [1]: 3.08 L/h | Vc, volume of the central compartment, final model estimate [1]: 14.4 L | Vp, volume of the peripheral compartment, final model estimate [1]: 51.6 L | time for which plasma samples were found to be stable [2]: at least 41 days | patients in whom the standard dosing regimen was insufficient to achieve 10 mg/L ([3]; 400 mg q12h×3, 400 mg qd, within the initial three days): more than 50% | elimination half-life [3]: 169 h | plasma protein binding rate [4]: over 90% | concentration inducing adverse effects: thrombocytopenia [5]: ≥ 40000 ng/mL
